Published values of several laboratories.
Target: Casein kinase I isoform gamma-3 (CSNK1G3, Homo sapiens, UniProt Q9Y6M4)

SMILES	effect on	action	method	concentration	measurement	value
CCN1CCC2(CC1)NC(=O)c1c(c3ccc(Cl)c(Cl)c3n1C)C2C#N (racemic)	thermal stability		DSF	10 µM	ΔTm	0.8 °C
O=C(Nc1cnn(-c2csc(C(=O)NC3COC3)c2)c1)Nc1c(F)cccc1Cl	enzyme activity	inhibitor		5 µM	remaining activity	92.6%
O=C(O)[C@@H]1[C@@H](Cn2nnc3ccccc3c2=O)CC[C@H]1C(=O)c1ccc(OCCC2CCOCC2)cc1	cell-free assay		competition with immobilised ligand	1 µM	remaining binding	100%
COc1cc2c(N3CCN(C(=O)Nc4ccc(OC(C)C)cc4)CC3)ncnc2cc1OCCCN1CCCCC1	cell-free assay			0.5 µM	remaining signal	95%
Cn1c2c(Cl)c(Cl)ccc2c2cc(N)[nH]c(=O)c21	thermal stability		DSF	10 µM	ΔTm	0.1 °C
CNC(=O)c1cc(Oc2ccc(NC(=O)Nc3ccc(Cl)c(C(F)(F)F)c3)cc2)ccn1	enzyme activity	inhibitor		0.3 µM	inhibition	-4%
CO[C@@H](C)c1c(Nc2ccc([C@@H](N(C)C(=O)C3CCS(=O)(=O)CC3)C(F)(F)F)cc2)cnc2cc(Cl)nn12	cell-free assay		competition with immobilised ligand	1 µM	remaining binding	71%
Nc1ncnc2occ(-c3ccc(NC(=O)Nc4cc(C(F)(F)F)ccc4F)cc3)c12	cell-free assay	inhibitor		20 µM	remaining signal	11%
Cn1c2c(c3ccc(Cl)c(Cl)c31)C(C#N)C1(CCNCC1)NC2=O (racemic)	thermal stability		DSF	10 µM	ΔTm	2.9 °C
CCS(=O)(=O)c1cc2cc(C[C@@](O)(CC(C)(C)c3ccc(F)cc3C(N)=O)C(F)(F)F)[nH]c2cn1	cell-free assay		competition with immobilised ligand	1 µM	remaining binding	100%
Cc1ccc(Nc2nccc(N(C)c3ccc4c(C)n(C)nc4c3)n2)cc1S(N)(=O)=O	enzyme activity	inhibitor		0.3 µM	inhibition	-8%
Cn1c2c(Cl)c(Cl)ccc2c2cn[nH]c(=O)c21	thermal stability		DSF	10 µM	ΔTm	-0.1 °C
CCCOc1ccc([C@@H]2[C@@H](C(=O)O)[C@H](c3ccc4c(c3)OCO4)CN2CC(=O)Nc2c(CC)cccc2CC)cc1	cell-free assay		competition with immobilised ligand	1 µM	remaining binding	100%
Cn1c2c(c3ccc(Cl)c(Cl)c31)C(C#N)C1(CCOCC1)NC2=O (centres unmarked)	thermal stability		DSF	10 µM	ΔTm	0.2 °C
COc1cc2ncnc(Nc3ccc(Oc4ccccc4)c(C)c3C)c2cc1OC	enzyme activity	inhibitor		1 µM	inhibition	3%
CC(C)(C)c1nc2c(s1)c1nc(N)ncc1c1ccc(NS(=O)(=O)c3c(F)cccc3F)c(F)c12	enzyme activity	inhibitor	radiometric	1 µM	remaining activity	86%
O=C(NC[C@@H]1[C@H]2CN(C(=O)OCc3cc(C(F)(F)F)cc(C(F)(F)F)c3)C[C@@H]12)c1ccc2[nH]nnc2c1	cell-free assay		competition with immobilised ligand	1 µM	remaining binding	89%
Cc1cnc(NC2CCOCC2)nc1-n1cnc(C(=O)NC(CN)c2cc(F)cc(Cl)c2)c1 (centres unmarked)	enzyme activity	inhibitor	radiometric	1 µM	remaining activity	33%
Cc1ccc(NC(=O)c2ccc(C)c(C(F)(F)F)c2)cc1C#Cc1nn(C2CCC(O)CC2)c2ncnc(N)c12 (centres unmarked)	cell-free assay			10 µM	remaining signal	103%
CCOc1cc(-c2nncn2C)ccc1Nc1ncc2cc(C)nc(NCC(C)(C)C)c2n1	enzyme activity	inhibitor	FRET	1 µM	inhibition	< 15%
N#CC1c2c([nH]c3c(Cl)c(Cl)ccc23)C(=O)NC12CCCCC2 (racemic)	thermal stability		DSF	10 µM	ΔTm	0.2 °C
COc1cc2c(Nc3ccc(Br)cc3F)ncnc2cc1OCC1CCN(C)CC1	cell-free assay			0.5 µM	remaining signal	98.1%
O=S(=O)(NC1CCC(c2cc(F)ccc2F)(S(=O)(=O)c2ccc(Cl)cc2)CC1)C(F)(F)F (centres unmarked)	cell-free assay		competition with immobilised ligand	1 µM	remaining binding	83%
O=C1Nc2ccc(Cl)cc2C1=Cc1cc(Cl)c(O)c(Cl)c1	cell-free assay			0.5 µM	remaining signal	93%
CNC(=O)Nc1ccc2c(c1)CC[C@@]21OC(=O)N(CC(=O)N(Cc2ccc(F)cc2)[C@@H](C)C(F)(F)F)C1=O	cell-free assay		competition with immobilised ligand	1 µM	remaining binding	84%
Cc1cc(NC(=O)c2cccc3cc(-c4cccc5[nH]nc(N)c45)ccc23)ccc1F	enzyme activity	inhibitor		0.1 µM	activity vs control	107%
CN(c1nccc(-c2cnn3ncccc23)n1)C1CC1	binding			1 µM	remaining binding	100%
O=C(N[C@H]1CCCCC/C=C\C2C[C@@]2(C(=O)O)NC(=O)[C@@H]2C[C@@H](Oc3ccncc3)CN2C1=O)OC1CCCC1 (some centres unmarked)	binding		competition with immobilised ligand	1 µM	remaining binding	100%
COc1cc2ncnc(Nc3ccc(F)c(Cl)c3)c2cc1OCCCN1CCOCC1	cell-free assay			0.5 µM	remaining signal	103%
